Screens: PubChem BioAssay, several laboratories
Shown is part of a subset that was picked to be rich in hits.
S1P3 antag – S1P3 (human) receptor antagonism; Q99500; CHO S1P3 NFAT-BLA reporter, FRET fluorescence, antagonist mode; inhibition, % at 4.98 µM; 170,000 tested, 0.27% active; AID 485;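 active = inhibition above the plate cutoff, the mean inhibition of test wells on that plate plus 3 SD, cut at about 28% in these data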;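 also: cells challenged with S1P at its EC80 of 0.8 µM; blue over green emission ratio from cleaved BLA substrate after 4 h stimulation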
S1P4 antag – antagonists of human S1P4 receptor; O95977; S1P4-expressing cells, antagonist mode, reporter read-out; inhibition, % at 4.98 µM; 220,000 tested, 0.26% active; in the data active = inhibition above about 29%
Target sequence (O95977 whole entry, looked up): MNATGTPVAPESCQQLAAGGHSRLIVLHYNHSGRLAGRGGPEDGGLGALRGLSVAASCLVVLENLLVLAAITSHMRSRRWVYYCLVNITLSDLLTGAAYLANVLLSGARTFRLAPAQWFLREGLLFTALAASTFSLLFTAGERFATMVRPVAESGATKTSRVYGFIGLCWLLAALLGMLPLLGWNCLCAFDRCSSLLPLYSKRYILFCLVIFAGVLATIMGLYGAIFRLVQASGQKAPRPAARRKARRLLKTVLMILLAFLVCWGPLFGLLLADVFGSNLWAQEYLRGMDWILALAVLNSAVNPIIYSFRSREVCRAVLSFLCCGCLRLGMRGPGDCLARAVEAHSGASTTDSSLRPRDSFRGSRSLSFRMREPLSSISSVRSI
S1P4 agonist – agonists of human S1P4 receptor | 220,000 tested, 0.35% active | activation, % at 4.98 µM | S1P4-expressing cell line, agonist reporter assay | O95977; in the data active = activation above about 11%
Mdm2 ligase inh – Mdm2 E3 ligase (human) inhibition | 210,000 tested, 0.11% active | signal enhancement, % at 5 µM | AID 1230 | Q00987 | cell-based MDM2 ubiquitination luciferase reporter, 2 h; 0 = plate control, 100 = twice control, blank-subtracted;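 active = signal enhancement of 30% or more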;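 also: luminescence tracks abundance of the self-degrading MDM2-luciferase fusion protein; higher signal means inhibition of MDM2 E3 ligase activity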
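test system = mammalian cells stably expressing self-ubiquitinating, self-degrading MDM2 E3–luciferase fusion | quantity = 2000 cells/well | incubation = cell settling 4 h, compound treatment 2 h, both 37 °C | signal = luminescence with SteadyLite reagent, 15 min at room temperature | evaluation = % enhancement relative to plate controls after blank subtraction | benchmarks = plate controls and plate blanks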
Lmaj promast – reduces viability of Leishmania major promastigotes | resazurin fluorescence viability | inhibition, % at 10 µM | 200,000 tested, 9% active | AID 1063; in the data active = inhibition above about 50%;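 also: promastigotes grown with compound for 44 hours at 28 °C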
Hits are given with their value; - = inactive; . = not tested or not shown.

SMILES | S1P3 antag | S1P4 antag | S1P4 agonist | Mdm2 ligase inh | Lmaj promast
Cc1ccc(-c2nc3cccnc3o2)cc1NC(=O)COc1ccc(Cl)cc1C | - | - | - | - | 94.4
CCOC(=O)C1=C(O)/C(=C/c2ccc(OCC(=O)O)c(OCC)c2)SC1=Nc1ccc(C)cc1 | - | - | - | - | -
Cc1cc(Br)ccc1NC(=O)CNC(=O)CN(C)Cc1nc2ccccc2c(=O)[nH]1 | - | - | - | - | -
COc1ccc(-c2nc(-n3c(C)c(C(C)=O)c(C(C)=O)c3C)sc2C)cc1OC | . | - | - | - | 66.2
O=c1c2c(-c3ccc(Cl)cc3)csc2ncn1/N=C/c1cccc([N+](=O)[O-])c1O | - | - | - | . | -
COC(=O)c1cc(=O)n(-c2ccccc2)c(=Nc2ccccc2)s1 | - | - | - | . | 87.0
Cc1ccc(OCCN2CCNCC2)c([N+](=O)[O-])c1 | - | - | - | - | -
Cc1ccc(C(=O)Nc2cccnc2)cc1NC(=O)c1ccco1 | . | - | - | - | -
CCCCn1c(=O)c2c(O)cc(=O)oc2c2ccccc21 | . | - | - | - | -
CN=C1NN=C(c2cc(C)n(-c3ccc(Cl)cc3)c2C)CS1 | - | - | - | - | -
COc1cc(CN2CCN(c3cccc(C)c3C)CC2)cc([N+](=O)[O-])c1O | - | - | - | - | 70.9
Cc1ccc(OCC(O)Cn2c(=N)n(CCN3CCCCC3)c3ccccc32)cc1 (stereo not given) | - | - | - | - | 100.4
Cc1cc(-c2cn3ccccc3n2)c(C)n1-c1ccccc1 | - | - | - | - | -
CCN(CC)S(=O)(=O)c1cc(NC(=O)C(C)N2CCc3ccccc32)ccc1C (stereo not given) | - | - | - | - | -
Cc1ccccc1-c1cccc([C@@H]2C[C@H]3CN(Cc4cccnc4)C(=O)[C@]34CCCN24)c1 | - | - | - | - | 63
Cc1cc(Nc2ccc(Cl)cc2)n2nnnc2n1 | - | - | - | - | -
O=C(CNC(=O)c1ccccc1Br)N/N=C/c1cc(Br)ccc1O | - | - | - | - | 58.1
COc1ccc(CNC(=O)Cn2nnc(-c3ccc(NC(=O)C4CCCCC4)cc3)n2)cc1 | - | - | - | - | -
Cc1cc(C(=O)CSc2nncs2)c(C)n1Cc1ccco1 | - | - | - | - | -
COCCNC(=O)Cn1nc(C(F)(F)F)c(Br)c1C | - | - | - | - | -
COc1ccc(-n2c(Cc3cccn3C)nnc2SCC(=O)NCCc2ccccc2)cc1 | - | - | - | - | -
COC(=O)c1cc(OC)c(OC)cc1NC(=S)N1CCCC1 | - | - | - | - | 87.9
N#C/C(=C\c1ccc([N+](=O)[O-])o1)c1nc2ccccc2[nH]1 | - | - | - | - | 100
COCc1cc(CN2CCN(C)CC2)c(O)c2ncccc12 | . | - | - | - | 100
COc1ccc2c(c1OC)C(=O)OC2Nc1nc(-c2ccc(-c3ccccc3)cc2)cs1 (stereo not given) | - | - | - | - | 52
SMILES | S1P3 antag | S1P4 antag | S1P4 agonist | Mdm2 ligase inh | Lmaj promast
CN(C)S(=O)(=O)c1ccc(N2CCCC2)c(C(=O)N2CCN(c3ccc([N+](=O)[O-])cc3)CC2)c1 | - | - | - | - | -
COc1ccc(C)cc1-n1nnnc1SCC(=O)Nc1cccnc1Cl | - | - | - | - | 92
CC(=O)Nc1ccc(S(=O)(=O)N2CCCCC2c2cccnc2)cc1 (stereo not given) | - | - | - | - | -
COc1ccc(C2Oc3ccccc3C3=C2C(c2cccs2)n2ncnc2N3)cc1 (stereo not given) | . | - | - | - | 69
CCCS(=O)(=O)N1CCC(C(=O)NCCC(C)C)CC1 | - | - | - | - | -
C/C(=N/N=C1/NC(=O)CC(C(=O)Nc2ccccc2)S1)c1cccs1 (stereo not given) | - | - | - | - | 78.1
O=C1CNC(=S)N1CCc1ccccc1Cl | - | - | - | - | .
CCN1CCCC1CNC(=O)C1CCN(C(=O)c2cc3sccc3n2Cc2ccc(F)cc2)CC1 (stereo not given) | - | - | - | - | 90.2
Cc1nn(-c2ccccc2)c2sc(C(=O)O)cc12 | . | - | - | - | -
Cc1ccccc1-n1nc(C)c2cc(C(=O)N3CCN(S(=O)(=O)c4ccc(Cl)cc4)CC3)sc21 | . | - | - | - | -
